Assay results from ChEMBL document CHEMBL1127556, “Synthesis and topical antiinflammatory and antiallergic activities of antioxidant o-aminophenol derivatives” (J Med Chem, 1994).
Converted amounts (≈) assume the structure as drawn.

Columns and labels:
Mus musculus [1] = species: Mus musculus; assay: Inhibitory effects on delayed type hypersensitive reaction in mouse ears at a dose of 300 ug/site; format: functional
Method in brief: (§1)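 ICR mice, 10 or 12 per group, sensitized by abdominal swabbing with 0.1 mL antigen in acetone (7% picryl chloride or 1% OXA). DTH response assessed in mouse ears.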

Rattus norvegicus [2] = species: Rattus norvegicus; assay: Inhibitory effects on passive cutaneous anaphylaxis in rats at a dose of 1 mg/site; format: functional
Method in brief: (§2)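 Male SD rats, eight per group, sensitized intradermally at two dorsal sites with 0.05 mL anti-ovalbumin rat IgE serum diluted 1:8 in 0.9% saline. Compound applied topically to those sites 5 h before iv challenge 48 h later with 2 mg ovalbumin plus 5 mg Evans blue in 1 mL. Extravasated dye measured 30 min later; percent inhibition versus control group.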

Mus musculus [3] = assay: Inhibitory effects on arachidonic acid (AA) induced mouse ear edema at a dose of 100 ug/ear; format: functional
Method in brief: (§3)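 Male ICR mice (30–40 g, 10–15 per group). Compound in 25 μL acetone/pyridine/water 97:2:1 with arachidonic acid (50 mg/mL) applied to inner surface of one ear. After 1 h, CO2 sacrifice, 6-mm disk punched, edema measured as change in wet weight versus controls.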

Rattus norvegicus [4] = species: Rattus norvegicus; assay: Evaluated for its antioxidative effect using the thiobarbituric acid (TBA) method in rat; format: functional
Method in brief: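 Test sample in 67 mM phosphate buffer pH 7.4 mixed with 10% male Wistar rat (300–400 g) forebrain homogenate. Shaken 1 h at 37 °C, deproteinated with 20% TCA. Supernatant heated 10 min at 100 °C with 1.2% thiobarbiturate; absorbance read at 532 nm.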

Cavia porcellus [5] = species: Cavia porcellus; assay: Compound was evaluated for maximization test in guinea pigs and the erythema was observed for the experiment 4;0/2; format: functional
Method in brief: (§4)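 Maximization test in guinea pigs with the dorsal neck region clipped and then shaved. Skin reactions were read at 24 and 48 h. Erythema was graded 0–4 and edema 0–3, and values are counts of animals at each grade. Groups held 6 animals, or 4 in the control-paired group.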

Cavia porcellus [6] = species: Cavia porcellus; assay: Compound was evaluated for maximization test in guinea pigs and the erythema was observed for the experiment 1; format: functional; method in brief: as §4
Cavia porcellus [7] = species: Cavia porcellus; assay: Compound was evaluated for maximization test in guinea pigs and the erythema was observed for the experiment 2;3/0; format: functional; method in brief: as §4
Cavia porcellus [8] = assay: Compound was evaluated for maximization test in guinea pigs and the edema was observed for the experiment 3; format: functional; method in brief: as §4
Cavia porcellus [9] = assay: Compound was evaluated for maximization test in guinea pigs and the edema was observed for the experiment 0; format: functional; method in brief: as §4
Cavia porcellus [10] = assay: Compound was evaluated for maximization test in guinea pigs and the edema was observed for the experiment 2;4/4; format: functional; method in brief: as §4
Cavia porcellus [11] = assay: Compound was evaluated for maximization test in guinea pigs and the edema was observed for the experiment 1; format: functional; method in brief: as §4
Cavia porcellus [12] = species: Cavia porcellus; assay: Compound was evaluated for maximization test in guinea pigs and the erythema was observed for the experiment 0; format: functional; method in brief: as §4
Cavia porcellus [13] = species: Cavia porcellus; assay: Compound was evaluated for maximization test in guinea pigs and the erythema was observed for the experiment 3;1/2; format: functional; method in brief: as §4
Mus musculus [14] = assay: Evaluated for its inhibitory effects on 12-O-tetradecanoylphorbol-13-acetate (TPA) -induced edema in mouse ear at a dose of 100 ug/site; format: functional
Method in brief: (§5)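 Male ICR mice, 30–40 g, 10–15 per group. Test compound applied in 25 μL acetone/pyridine/water 97:2:1 containing TPA (200 μg/mL) to the inner surface of one ear. Killed with CO2 5 h later; 6-mm ear punch weighed wet for edema. ED50 taken from three-point dose titration curves.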

Mus musculus [15] = species: Mus musculus; assay: Compound was evaluated for its effective dose to inhibit picryl chloride induced delayed type hypersensitivity; format: functional; method in brief: as §1
Mus musculus [16] = species: Mus musculus; assay: Compound was evaluated for its effective dose to inhibit oxazolone- induced delayed type hypersensitivity; format: functional; method in brief: as §1
Oryctolagus cuniculus [17] = species: Oryctolagus cuniculus; assay: Compound was evaluated for primary irritation test by applying at the intact site and the average score was reported. Number of animals tested =6; format: toxicity, organism-based; settings: rabbit, in vivo, topical_or_ocular
Method in brief: (§6)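 Rabbit backs shaved and depilated; 0.5 g compound applied to four sites (two intact, two abraded) under gauze for 24 h. Sites examined grossly 24 and 72 h after removing covering; scored by Draize method.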

Oryctolagus cuniculus [18] = species: Oryctolagus cuniculus; assay: Compound was evaluated for primary irritation test by applying at the abraded site and the average score was reported. Number of animals tested =6; format: toxicity, organism-based; settings: rabbit, in vivo, topical_or_ocular; method in brief: as §6
Rattus norvegicus [19] = species: Rattus norvegicus; assay: Compound was evaluated for its inhibitory effects on passive cutaneous anaphylaxis in rats at a dose of 2.5 mg/site; format: functional; method in brief: as §2
Mus musculus [20] = assay: Compound was evaluated for its inhibitory effects on 12-O-tetradecanoylphorbol-13-acetate -induced edema; format: functional; method in brief: as §5
Mus musculus [21] = assay: Compound was evaluated for its inhibitory effects on arachidonic acid induced ear edema at a dose of 100 (ug / ear); format: functional; method in brief: as §3
Mus musculus [22] = species: Mus musculus; assay: Compound was evaluated for its inhibitory effects on delayed type hypersensitive reaction in mouse ears at a dose of 300 ug/site; format: functional; method in brief: as §1
Mus musculus [23] = assay: Compound was evaluated for its inhibitory effects on 12-O-tetradecanoylphorbol-13-acetate (TPA) -induced edema in mouse ear at a dose of 100 ug/site; format: functional; method in brief: as §5
Mus musculus [24] = assay: Compound was evaluated for its inhibitory effects on arachidonic acid (AA) induced mouse ear edema at a dose of 100 ug/ear; format: functional; method in brief: as §3

Row | SMILES | IC50 (Rattus norvegicus [4]) [mg/L] | Inhibition (Mus musculus [1]) [%] | Inhibition (Rattus norvegicus [2]) [%] | Inhibition (Mus musculus [3]) [%] | Inhibition (Mus musculus [14]) [%] | further results
1 | O=[N+]([O-])c1ccc(Cl)c([N+](=O)[O-])c1 | – | – | – | – | – | Erythema (Cavia porcellus [5]): 0; Erythema (Cavia porcellus [6]): 0; Erythema (Cavia porcellus [7]): 3; Edema (Cavia porcellus [8]): 0; Edema (Cavia porcellus [9]): 0; Edema (Cavia porcellus [10]): 4; Edema (Cavia porcellus [11]): 0; Erythema (Cavia porcellus [12]): 0; Erythema (Cavia porcellus [13]): 1
2 | Cc1ccc(O)c(NCCCN2CCC(OC(c3ccc(F)cc3)c3ccc(F)cc3)CC2)c1 | 0.028 (≈ 0.06 µM) | 59.3 | 39 | 49.8 | 61.8 | –
3 | CC(C)N(CCCN1CCN(C(c2ccccc2)c2ccc(Cl)cc2)CC1)c1cc(C(C)(C)C)ccc1O (centres undefined) | 0.39 (≈ 0.73 µM) | – | – | – | 40.3 | –
4 | Cc1ccc(O)c(N(CCCN2CCC(C(O)(c3ccccc3)c3ccc(Cl)cc3)CC2)C(C)C)c1 (centres undefined) | 1 (≈ 1.97 µM) | 18.7 | 48.3 | 48.5 | 89.3 | –
5 | Cc1ccc(O)c(N(CCCN2CCC(C(O)(c3ccccc3)c3ccccc3)CC2)C(C)C)c1 | 0.79 (≈ 1.67 µM) | – | – | – | 39.2 | –
6 | Cc1ccc(O)c(NCCCN2CCC(C(O)(c3ccc(F)cc3)c3ccc(F)cc3)CC2)c1 | 0.025 (≈ 0.0536 µM) | – | 25.4 | – | 86.9 | –
7 | Cc1c(C)c2c(c(C)c1O)CC[C@@](C)(CCC[C@H](C)CCC[C@H](C)CCCC(C)C)O2 [ALPHA-TOCOPHEROL] | 0.87 (≈ 2.02 µM) | – | – | – | – | –
8 | CN(C)CCOC(c1ccccc1)c1ccccc1 [DIPHENHYDRAMINE] | – | – | 27.9 | – | – | Inhibition (Rattus norvegicus [19]): 52.8%; ED50 (Mus musculus [22]): >300 mg/L; ED50 (Mus musculus [23]): >300 mg/L; ED50 (Mus musculus [24]): >300 mg/L

Now from value to compound, other results behind:

Row | IC50 (Rattus norvegicus [4]) [mg/L] | SMILES | Inhibition (Mus musculus [1]) [%] | Inhibition (Rattus norvegicus [2]) [%] | Inhibition (Mus musculus [3]) [%] | Inhibition (Mus musculus [14]) [%] | further results
9 | 0.038 (≈ 0.0914 µM) | Cc1ccc(O)c(NCCCN2CCN(C(c3ccccc3)c3ccccc3)CC2)c1 | 79.3 | 11.2 | 51 | – | –
10 | 0.1 (≈ 0.221 µM) | Cc1ccc(O)c(NCCCN2CCN(C(c3ccc(F)cc3)c3ccc(F)cc3)CC2)c1 | 79.2 | 31.7 | 51 | – | ED50 (Mus musculus [15]): 52.9 mg/L (≈ 117 µM); ED50 (Mus musculus [16]): 47.8 mg/L (≈ 106 µM); Average score (Oryctolagus cuniculus [17]): 0; Average score (Oryctolagus cuniculus [18]): 0; Inhibition (Rattus norvegicus [19]): 51.9%; ED50 (Mus musculus [20]): 47 mg/L (≈ 104 µM); ED50 (Mus musculus [21]): 107.9 mg/L (≈ 239 µM)
11 | 0.27 (≈ 0.582 µM) | Cc1ccc(O)c(N(C)CCCN2CCN(C(c3ccccc3)c3ccc(Cl)cc3)CC2)c1 (centres undefined) | – | – | – | 51.8 | –
12 | 0.12 (≈ 0.267 µM) | Cc1ccc(O)c(NCCCN2CCN(C(c3ccccc3)c3ccc(Cl)cc3)CC2)c1 (centres undefined) | 62 | 48.5 | 67.7 | – | Average score (Oryctolagus cuniculus [17]): 0; Average score (Oryctolagus cuniculus [18]): 0
13 | 0.44 (≈ 0.894 µM) | Cc1ccc(O)c(N(CCCN2CCN(C(c3ccccc3)c3ccc(Cl)cc3)CC2)C(C)C)c1 (centres undefined) | – | – | – | 44.4 | –
14 | 0.48 (≈ 0.991 µM) | Cc1ccc(O)c(NCCCN2CCN(C(c3ccc(Cl)cc3)c3ccc(Cl)cc3)CC2)c1 | – | – | – | 58.2 | –
